The term IC50 denotes the concentration that inhibits the measured activity by half.

The test system of one data set is STS26T MPNST cells. As to the kind of experiment: Flow cytometry cell cycle analysis, STS26T. The note with it: one- or two-IC50 doses, three days. The data set is classed as cell-based, human.
The subject of data set [1] is parental 697 leukemic cells. As to the kind of experiment: Cell proliferation of parental leukemic cells, 3 days. The data set is classed as cell-based. The note with it: 72 h, read-out: IC50 in 697 cells.
Another data set concerns ST8814 MPNST cells. As to the kind of experiment: Flow cytometry cell cycle analysis, ST8814. The data set is classed as cell-based, human. The note with it: one- or two-IC50 doses, three days. For orientation: In flow cytometry, cells or beads pass a laser one at a time.
Another data set in a line: Toxicology study in dogs. The settings on record: same protocol, same lab. Format: in vivo.
In data set [2] the test system is silvestrol-resistant 697-R leukemic cells. The data set can be described thus: Cell proliferation of MDR1-overexpressing leukemic cells, 3 days. The data set is classed as cell-based. The note with it: for sensitivity to MDR1 inhibition: 697-R versus 697 cells.
The conditions of data set [3]: cited from earlier work.
Data set [4] has as its system panel of MPNST, schwannoma, and meningioma cell lines. As to the kind of experiment: Growth-inhibitory activity compared in the cell line panel. The data set is classed as cell-based. The note with it: all cell lines tested. An outline of the steps:
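Compounds were made up as 10-mM stocks in DMSO. Cell lines were authenticated by STR genotyping and confirmed mycoplasma-free. Proliferation was read by resazurin assay.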

Turning to `COc1ccc([C@@]23Oc4cc(OC)cc(OC)c4[C@]2(O)[C@H](O)[C@H](C(=O)N(C)C)[C@H]3c2ccccc2)cc1` [Rocaglamide], the G2/M fraction result with STS26T MPNST cells and in the data set with ST8814 MPNST cells was “marked increase in the G2/M fraction” in each case. Moreover, in data set [1], the IC50 came out at 8 nM. In “Toxicology study in dogs”, the “pulmonary toxicity in dogs” value is “did not produce adverse pulmonary findings”. In addition, the “sensitivity to MDR1 inhibition” value in data set [2] is reported as “not sensitive to MDR1 inhibition”.

Take `COC(=O)[C@H]1[C@@H](O)[C@@]2(O)c3c(OC)cc(O[C@@H]4O[C@@H]([C@H](O)CO)CO[C@H]4OC)cc3O[C@@]2(c2ccc(OC)cc2)[C@@H]1c1ccccc1` [Silvestrol, reference compound]: in data set [3], the oral bioavailability is below 2%. In addition, the IC50 in data set [1] was determined as 3.5 nM; in data set [2] (MDR1, 72 h, read-out: IC50 in 697-R cells) it was 26 nM. Further, in the data set “Toxicology study in dogs”, the “pulmonary toxicity in dogs” value is listed as “massive lung damage”.

As to `COc1ccc([C@@]23Oc4cc(OC)cc(OC)c4[C@]2(O)[C@H](O)[C@H](C(N)=O)[C@H]3c2ccccc2)cc1` [Didesmethylrocaglamide], the G2/M fraction result with STS26T MPNST cells and in the data set on ST8814 MPNST cells was “marked increase in the G2/M fraction” throughout. Also, in data set [4], the “potency relative to silvestrol” value is ~ 2 fold. In addition, the IC50 in data set [1] was 3 nM. Moreover, the “sensitivity to MDR1 inhibition” value in data set [2] was “not sensitive to MDR1 inhibition”.

(Values after paper PMC7056570 (Molecular cancer therapeutics, 2019).)
